In ChEMBL document CHEMBL3098049, “Concise synthesis and biological evaluation of 2-Aroyl-5-amino benzo[b]thiophene derivatives as a novel class of potent antimitotic agents” (J Med Chem, 2013):
Activity calls are given as the source filed them. The calls are words filed in the database; no cut-off is given here.

What was measured:
[1] = tested on: HeLa; assay: Downregulation of cdc25c protein expression in human HeLa cells at 10 to 100 nM after 24 to 48 hrs by Western blot analysis; format: functional, cell-based
Summary of the method: (§1)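 HeLa cultures treated 24 or 48 h, washed in cold PBS, lysed 30 min at 0 °C, clarified at 15000g. 20 μg protein run on 7.5−15% gradient SDS-PAGE and blotted to PVDF. Primary antibodies 2 h at room temperature, peroxidase secondary 60 min, ECL detection. Membranes stripped and reprobed for β-actin as loading control.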

[2] = tested on: Jurkat; assay: Cell cycle arrest in human Jurkat cells assessed as reduction in S phase up to 60 nM after 24 hrs by propidium iodide staining-based flow cytometric analysis relative to control; format: functional
Summary of the method: (§2)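 Jurkat cells treated for 24 h, fixed, PI-labelled and analysed by flow cytometry for cell-cycle phase distribution. Mean of three independent experiments.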

[3] = tested on: Jurkat; assay: Cell cycle arrest in human Jurkat cells assessed as accumulation at G2/M phase after 24 hrs by propidium iodide staining-based flow cytometric analysis; format: functional; summary of the method: as §2
[4] = tested on: HeLa; assay: Cell cycle arrest in human HeLa cells assessed as accumulation at G2/M phase after 24 hrs by propidium iodide staining-based flow cytometric analysis; format: functional
Summary of the method: (§3)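 HeLa cells (5 × 10⁵) treated for 24 h. Harvested, fixed in 70% ethanol chilled to 0 °C, then suspended in RNase with 0.1% Triton X-100. DNA stained with PI, analysed by flow cytometry as DNA-content histograms. Mean of three independent experiments.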

[5] = target: T1, Tubulin (Homo sapiens) (UniProt P68371+Q9H4B7+P0DPH7+P68366+Q13509+Q71U36+P04350+Q3ZCM7+P07437+P68363+Q9BQE3+Q6PEY2+Q13885+Q9BVA1+Q9BUF5); assay: Displacement of [3H]-colchicine from tubulin (unknown origin) at 1 uM after 10 mins relative to control; format: protein-complex assay
[6] = target: T1, Tubulin (Homo sapiens); assay: Displacement of [3H]-colchicine from tubulin (unknown origin) at 5 uM after 10 mins relative to control; format: protein-complex assay
[7] = Inhibition of bovine brain tubulin polymerization preincubated for 15 mins followed by GTP addition measured for 20 mins by turbidometric analysis; design: species or system Bos taurus
[8] = tested on: HeLa; assay: Cell cycle arrest in human HeLa cells assessed as accumulation at G2/M phase at 15 to 30 nM after 24 hrs by propidium iodide staining-based flow cytometric analysis relative to control; format: functional; summary of the method: as §3
[9] = tested on: HUVEC; assay: Cytotoxicity against HUVEC assessed as growth inhibition after 72 hrs by MTT assay; format: cell-based; conditions: Homo sapiens
Summary of the method: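 HUVECs were detached with EDTA/trypsin at confluence, and only passages 1–6 were used. Cells were exposed to varying compound concentrations, and viability was read by MTT after 72 h. IC50 is the concentration reducing cell growth by 50%, as the mean of three independent experiments.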

[10] = tested on: PBL; assay: Cytotoxicity against resting phase of human PBL assessed as growth inhibition after 72 hrs by MTT assay; format: cell-based
Summary of the method: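 Human PBL from healthy donors were isolated on a density gradient, washed, and held overnight in RPMI-1640 with 10% FBS. For proliferating cultures, nonadherent cells were resuspended at 5 × 10⁵ cells/mL with 2.5 μg/mL PHA; resting PBL received no PHA. Cells were exposed to varying compound concentrations, and viability was read by MTT after 72 h. IC50 is the concentration reducing growth by 50%, as the mean of three independent experiments.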

[11] = Cytotoxicity against human Molt4/C8 cells assessed as growth inhibition after 48 hrs by coulter counting analysis; format: functional, cell-based; conditions: MOLT-4, 48 h
Summary of the method: (§4)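 Cells suspended at (3−5) × 10⁵ cells/mL and mixed 1:1 with compound dilutions. Incubated 48 h at 37 °C, counted with a Coulter counter. IC₅₀ = concentration inhibiting proliferation by 50%. Mean of at least three independent experiments.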

[12] = tested on: L1210; assay: Cytotoxicity against mouse L1210 cells assessed as growth inhibition after 48 hrs by coulter counting analysis; format: functional, cell-based; conditions: L1210, 48 h; summary of the method: as §4
[13] = Cytotoxicity against mouse FM3A/0 cells assessed as growth inhibition after 48 hrs by coulter counting analysis; format: functional, cell-based; conditions: FM3A/0, 48 h
[14] = tested on: Jurkat; assay: Cell cycle arrest in human Jurkat cells assessed as accumulation at G2/M phase at 10 nM after 24 hrs by propidium iodide staining-based flow cytometric analysis; format: functional; summary of the method: as §2
[15] = Selectivity ratio of IC50 for HUVEC to IC50 for human HeLa cells; format: ADME, cell-based; conditions: HUVEC and HeLa cells, read-out: Ratio IC50
[16] = Selectivity ratio of IC50 for HUVEC to IC50 for human CEM/0 cells; format: ADME, cell-based; conditions: HUVEC and CEM/0 cells, read-out: Ratio IC50
[17] = Selectivity ratio of IC50 for HUVEC to IC50 for mouse FM3A/0 cells; format: ADME, cell-based; conditions: HUVEC and FM3A/0 cells, read-out: Ratio IC50
[18] = Selectivity ratio of IC50 for HUVEC to IC50 for human Molt4/C8 cells; format: ADME, cell-based; conditions: HUVEC and Molt4/C8 cells, read-out: Ratio IC50
[19] = tested on: MNNG-HOS; assay: Antitumor activity against human MNNG-HOS cells xenografted in Balb/c-nu mouse assessed as tumor growth inhibition at 50 mg/kg, ip measured after 3 days; format: functional, organism-based; design: dose 50 mg/kg; conditions: HOS-TE85
[20] = tested on: HeLa; assay: Downregulation of Xiap protein expression in human HeLa cells at 10 to 100 nM after 24 to 48 hrs by Western blot analysis; format: functional, cell-based; summary of the method: as §1
[21] = tested on: HeLa; assay: Downregulation of Bcl-2 protein expression in human HeLa cells at 10 to 100 nM after 24 to 48 hrs by Western blot analysis; format: functional, cell-based; summary of the method: as §1
[22] = tested on: HeLa; assay: Induction of apoptosis in human HeLa cells assessed as PARP cleavage at 10 nM after 24 hrs by Western blot analysis; format: functional, cell-based; summary of the method: as §1
[23] = tested on: HeLa; assay: Induction of apoptosis in human HeLa cells assessed as caspase-9 cleavage at 10 to 100 nM after 24 to 48 hrs by Western blot analysis; format: functional, cell-based; summary of the method: as §1
[24] = tested on: HeLa; assay: Induction of mitochondrial membrane depolarization in human HeLa cells at 15 to 250 nM by JC-1 staining-based fluorescence assay; format: functional, cell-based; conditions: TDE = time-dependent effect
Summary of the method: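 HeLa cells treated 24 or 48 h, then stained with JC-1. Cells with depolarised mitochondria quantified by flow cytometry. Mean of three independent experiments.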

[25] = tested on: HeLa; assay: Induction of DNA damage in human HeLa cells assessed as upregulation of gamma-H2A.X protein expression at 100 nM after 24 hrs by Western blot analysis; format: functional, cell-based; summary of the method: as §1

In the case of COc1cc(C(=O)c2cc3cc(N)cc(OC)c3s2)cc(OC)c1OC, the Activity [1] is reported as “Active”, the Activity [2] is reported as “Active” and the Activity [3] is reported as “Dose-dependent effect”. The Activity [4] was “Dose-dependent effect”, the inhibition [5] was 89% and the inhibition [6] was 97%. For the same molecule, the IC50 [7] was 520 nM, the Activity [8] was greater than 80% and the IC50 [9] was 5500 nM. It also gave an IC50 [10] of 24700 nM, an IC50 [11] of 2.6 nM and an IC50 [12] of 5 nM. For the same molecule, the IC50 [13] was 12 nM, the Activity [14] was “Active” and the selectivity ratio [15] was 460. For the same molecule, the selectivity ratio [16] was 460, the selectivity ratio [17] was 460 and the selectivity ratio [18] was 460. For the same molecule, the TGI [19] was “Active”, the Activity [20] was “Active” and the Activity [21] was “Active”. The Activity [22] was “Active”, the Activity [23] was “Active” and the Activity [24] was “tde”. For the same molecule, the Activity [25] was “Active”.
